The results in this text go back to PubChem BioAssay.

The source made the active and inactive calls.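 The calls were made as follows, unless noted: active = viability loss from added drug above about 55%, and viability with drug at most 40%, in both replicates (limit read from the data, passing the limit was not always enough); inconclusive = both conditions met in only one replicate; inactive = neither replicate meets both conditions.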

Assay [1] is described as follows: Her2 expression decrease, cell viability multiplex – SKBR3 breast tumor cells, AlphaScreen, ATP viability, primary screen (AID 461;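 active = Her2 level under about 52% in both replicate screens, with viability over 70% of control, limit read from the data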;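 as to Her2 level: lower value means less Her2 protein in the cells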;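 as to viability: percent of carrier control wells set as 100% viability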). Conditions: SKBR3 Her2 protein level, 18-24 h, measured here: SKBR3 viability, ATP luminescence, at 10 µM. In general terms: Alpha assays give light when donor and acceptor beads are brought close together.
Assay [2] concerns the target Receptor tyrosine-protein kinase erbB-2 (Homo sapiens) (UniProt P04626). Described as above. Conditions: 18-24 h, at 10 µM, stronger effect = lower value.
Assay [3] can be described thus: reduced viability of SK-BR-3 breast cancer cells – cell-based, 24 h, human, pilot screen (AID 572;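 active = viability at or below 10% of carrier control in both of two separate runs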;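 also: compound exposure lasted between 18 and 24 h rather than exactly 24 h; 100% = carrier-treated control wells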). Conditions: SK-BR-3 viability, CellTiter-Glo luminescence, at 10 µM, stronger effect = lower value. (Cellular ATP, detected with luciferase, serves as a proxy for viable cell number.)
The nature of assay [4]: HUVEC growth inhibition – cell-based, human, primary screen (AID 575;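 active = viability at or below 30% in both replicate assays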;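 also: 100% = median of untreated cell wells with 0.1% DMSO on each plate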). The following applies: HUVEC proliferation, CellTiter-Glo luminescence, 72 h; at 10 µM; stronger effect = lower value. The procedure, abridged: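 Test system: HUVEC primary cells. Quantity: 1250 endothelial cells in each well. Dosing: single-point 10 µM, DMSO 0.1% final. Incubation: 72 h treatment at 37 °C. Measured by: CTG luminescence. Control set: DMSO cell controls and MePR drug controls. Plate: collagen-coated 384-well format.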

The nature of assay [5]: H69AR cell proliferation blockers – human, duplicate replicates, primary screen (AID 580;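 active = viability at or under a set limit in both replicates, limit being median viability minus 3 SD, cut at about 48% in these data, passing the limit was not always enough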;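 also: 100% = mean luminescence of untreated wells and 0% = no signal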). The following applies: H69AR lung tumor cells viability, ATP luminescence, 72 h; at 10 µM; stronger effect = lower value.
The nature of assay [6]: MRP1 drug-resistance reversers in H69AR cells – cell-based, doxorubicin co-treatment, pilot screen (AID 601). Conditions: CellTiter-Glo, 72 h, at 10 µM; for differential viability (reversal): stronger effect = higher value.
The nature of assay [7]: yeast transport mutant growth inhibition pilot in 384-well plates, post-Golgi transport modulator project (AID 636; in the data active = inhibition above about 31%). Conditions: absorbance 615 nm, about 18 h, stronger effect = higher value.
Assay [8] in a line: growth suppression of yeast trafficking mutant, preliminary HTS, modulators of trafficking downstream of Golgi apparatus project, 1536-format plate, OD 615 nm (AID 637; in the data active = inhibition above about 30%). Conditions: yeast transport mutant growth, absorbance 615 nm, 18 h; stronger effect = higher value.
[9] abbreviates: H69AR cells + 2 uM doxorubicin, measured here: viability with 2 uM doxorubicin, stronger effect = lower value.
The mark [10] stands for this setting: H69AR cells, compound alone cytotoxicity.

Receptor tyrosine-protein kinase erbB-2 (Homo sapiens), sequence (P04626 whole entry, looked up): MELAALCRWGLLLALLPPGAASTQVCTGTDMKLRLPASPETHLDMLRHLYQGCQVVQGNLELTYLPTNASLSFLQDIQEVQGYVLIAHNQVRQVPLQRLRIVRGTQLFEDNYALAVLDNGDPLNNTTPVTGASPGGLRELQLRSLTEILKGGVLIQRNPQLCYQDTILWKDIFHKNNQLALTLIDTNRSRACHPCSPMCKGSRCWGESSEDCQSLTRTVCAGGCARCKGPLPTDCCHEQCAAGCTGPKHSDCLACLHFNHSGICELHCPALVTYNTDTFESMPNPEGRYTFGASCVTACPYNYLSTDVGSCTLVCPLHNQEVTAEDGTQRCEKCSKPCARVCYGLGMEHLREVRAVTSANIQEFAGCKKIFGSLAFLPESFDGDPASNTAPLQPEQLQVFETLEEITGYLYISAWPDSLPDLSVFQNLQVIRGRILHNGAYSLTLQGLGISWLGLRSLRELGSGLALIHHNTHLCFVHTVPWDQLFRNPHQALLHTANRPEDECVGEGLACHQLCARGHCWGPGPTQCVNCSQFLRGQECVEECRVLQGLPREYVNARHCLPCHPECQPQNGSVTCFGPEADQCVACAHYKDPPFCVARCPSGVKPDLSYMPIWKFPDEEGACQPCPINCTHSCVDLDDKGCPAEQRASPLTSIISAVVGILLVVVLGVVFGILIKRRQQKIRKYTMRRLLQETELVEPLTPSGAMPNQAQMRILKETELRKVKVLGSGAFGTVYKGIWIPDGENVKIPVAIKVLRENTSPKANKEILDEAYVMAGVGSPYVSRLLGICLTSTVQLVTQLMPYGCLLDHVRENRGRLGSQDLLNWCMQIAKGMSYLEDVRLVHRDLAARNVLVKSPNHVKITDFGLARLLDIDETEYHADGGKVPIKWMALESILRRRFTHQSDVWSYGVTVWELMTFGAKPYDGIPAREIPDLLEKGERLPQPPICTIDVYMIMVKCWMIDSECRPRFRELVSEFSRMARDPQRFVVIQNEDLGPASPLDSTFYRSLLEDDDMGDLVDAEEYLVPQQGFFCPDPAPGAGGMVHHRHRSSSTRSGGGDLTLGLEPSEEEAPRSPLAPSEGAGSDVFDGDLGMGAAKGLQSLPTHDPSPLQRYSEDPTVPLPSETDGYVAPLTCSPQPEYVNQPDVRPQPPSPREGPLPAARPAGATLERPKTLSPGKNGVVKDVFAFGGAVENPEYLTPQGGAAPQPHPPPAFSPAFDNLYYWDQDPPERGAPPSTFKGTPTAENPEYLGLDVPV

A word on the viability: it is a read-out of living cells in per cent, often relative to untreated cells. One may read the inhibition as the drop in the measured response relative to a control, in per cent. Consider `CCOC(=O)CNC(=O)Nc1ccccc1C(=O)OC`, for which the viability in assay [1] was 116%; in assay [3] it was 116% (inactive); in assay [4], 96.7% (inactive); in assay [5], 94.1% (inactive); in assay [6] (setting [9]) it was 85.3%; in assay [6] (setting [10]) it was 94.1%. In addition, the Her2 level in assay [2] is 86.5% (inactive). For the same molecule, the differential viability (reversal) in assay [6] (H69AR cells + 2 uM doxorubicin) was 8.77% (inactive). Also, the inhibition in assay [7] is -2.5% (inactive); in assay [8], 1.29% (inactive).
In the case of `Cc1ccc(N2C(=O)c3ccccc3C2Nc2cccnc2)nc1` (stereo not given), the viability in assay [1] was 94%; in assay [3], 94% (inactive); in assay [4] it was 85.4% (inactive); in assay [5] it was 83.3% (inactive); in assay [6] (setting [9]) it was 94.1%; in assay [6] (setting [10]), 83.3%. The Her2 level in assay [2] is 99.5% (inactive). The differential viability (reversal) in assay [6] (H69AR cells + 2 uM doxorubicin) was -10.8% (inactive). Also, the inhibition in assay [7] was -2.18% (inactive); in assay [8], -1.33% (inactive).
`COCCN(C(=O)c1csnn1)C(C(=O)NC1CCCCC1)c1cccs1` (stereo not given): the viability is 100% in assay [1]; 100% (inactive) in assay [3]; 94.7% (inactive) in assay [4]; 98.9% (inactive) in assay [5]; 87.9% in assay [6] (setting [9]); 98.9% in assay [6] (setting [10]). Besides, the Her2 level in assay [2] is 89% (inactive). Further, in assay [6] (H69AR cells + 2 uM doxorubicin), the differential viability (reversal) was 11% (inactive). Also, the inhibition is -7.6% (inactive) in assay [7] and 2.86% (inactive) in assay [8].
Regarding `COc1ccc2nc(NC(=O)C3CCCN(S(=O)(=O)c4cccc5nsnc45)C3)sc2c1` (stereo not given), the viability in assay [1] was 96.5%; in assay [3], 96.5% (inactive); in assay [4], 75% (inactive); in assay [5] it was 83.1% (inactive); in assay [6] (setting [9]), 93.2%; in assay [6] (setting [10]), 83.1%. The Her2 level in assay [2] is 97.5% (inactive). For the same molecule, the differential viability (reversal) in assay [6] (H69AR cells + 2 uM doxorubicin) is -10.1% (inactive). The inhibition in assay [7] was 4.53% (inactive); in assay [8], -2.7% (inactive).
Consider `Cc1nc2c(-c3ccccc3)c(C)nn2c(C)c1CCC(=O)O`, for which the viability in assay [1] was 97.5%; in assay [3] it was 97.5% (inactive); in assay [4], 85.5% (inactive); in assay [5], 86.2% (inactive); in assay [6] (setting [9]), 87%; in assay [6] (setting [10]) it was 86.2%. The Her2 level in assay [2] was 100% (inactive). Also, the differential viability (reversal) in assay [6] (H69AR cells + 2 uM doxorubicin) is -0.87% (inactive). Moreover, the inhibition is -4% (inactive) in assay [7] and 5.57% (inactive) in assay [8].
Consider `COC(=O)COc1ccc(S(=O)(=O)NCCC2=CCCCC2)cc1`, for which the viability was 99% in assay [1]; 99% (inactive) in assay [3]; 10.6% (active) in assay [4]; 95% (inactive) in assay [5]; 98.7% in assay [6] (setting [9]); 95% in assay [6] (setting [10]). The Her2 level in assay [2] is 83.5% (inactive). The differential viability (reversal) in assay [6] (H69AR cells + 2 uM doxorubicin) was -3.67% (inactive). Moreover, the inhibition was 0% (inactive) in assay [7] and -1.13% (inactive) in assay [8].
For `Cc1nnc(SCC(=O)N2CCN(S(=O)(=O)c3ccccc3)CC2)[nH]c1=O`, the viability is 109% in assay [1]; 109% (inactive) in assay [3]; 109% (inactive) in assay [4]; 107% (inactive) in assay [5]; 91.2% in assay [6] (setting [9]); 107% in assay [6] (setting [10]). Moreover, the Her2 level in assay [2] was 98.5% (inactive). Further, the differential viability (reversal) in assay [6] (H69AR cells + 2 uM doxorubicin) is 15.5% (inactive). In addition, the inhibition in assay [7] was -6.67% (inactive); in assay [8], -2.9% (inactive).
In the case of `O=C(C1CCC1)N1CCc2cc(S(=O)(=O)N3CCc4ccccc4C3)ccc21`, the viability is 88% in assay [1]; 88% (inactive) in assay [3]; 72.1% (inactive) in assay [4]; 89% (inactive) in assay [5]; 94% in assay [6] (setting [9]); 89% in assay [6] (setting [10]). In addition, the Her2 level in assay [2] was 97% (inactive). Besides, in assay [6] (H69AR cells + 2 uM doxorubicin), the differential viability (reversal) is -5.04% (inactive). Also, the inhibition was -5.47% (inactive) in assay [7] and -7.54% (inactive) in assay [8].
For `CCOC(=O)C1CCCN(CCC(C)c2ccccc2)C1` (stereo not given), the viability was 94% in assay [1]; 94% (inactive) in assay [3]; 106% (inactive) in assay [4]; 95.7% (inactive) in assay [5]; 84.3% in assay [6] (setting [9]); 95.7% in assay [6] (setting [10]). Also, the Her2 level in assay [2] was 84.5% (inactive). Further, the differential viability (reversal) in assay [6] (H69AR cells + 2 uM doxorubicin) was 11.3% (inactive). Besides, the inhibition was -6.8% (inactive) in assay [7] and 4.1% (inactive) in assay [8].
For the molecule `CCCn1c(N)c(C(=O)CSc2nnc(Cc3ccccc3)o2)c(=O)n(C)c1=O`, the viability in assay [1] was 104%; in assay [3], 104% (inactive); in assay [4], 75.2% (inactive); in assay [5], 84.6% (inactive); in assay [6] (setting [9]) it was 98.2%; in assay [6] (setting [10]) it was 84.6%. In assay [2], the Her2 level is 90.5% (inactive). The differential viability (reversal) in assay [6] (H69AR cells + 2 uM doxorubicin) is -13.6% (inactive). Also, the inhibition is 0.65% (inactive) in assay [7] and 3.93% (inactive) in assay [8].
As for `O=C(CN(Cc1ccco1)C(=O)CNS(=O)(=O)c1ccc(Cl)cc1)NCc1ccc(F)cc1`, the viability in assay [1] is 118%; in assay [3], 118% (inactive); in assay [4] it was 83.4% (inactive); in assay [5], 81.4% (inactive); in assay [6] (setting [9]), 86.5%; in assay [6] (setting [10]) it was 81.4%. For the same molecule, the Her2 level in assay [2] is 106% (inactive). The differential viability (reversal) in assay [6] (H69AR cells + 2 uM doxorubicin) was -5.12% (inactive). The inhibition in assay [7] was -0.53% (inactive); in assay [8] it was 1.77% (inactive).
For the molecule `Nc1c(S(=O)(=O)c2cccs2)c2nc3ccccc3nc2n1CC1CCCO1` (stereo not given), the viability in assay [1] is 79.5%; in assay [3], 79.5% (inactive); in assay [4] it was 85.2% (inactive); in assay [5], 85.9% (inactive); in assay [6] (setting [9]), 81%; in assay [6] (setting [10]), 85.9%. Moreover, the Her2 level in assay [2] was 89.5% (inactive). In addition, the differential viability (reversal) in assay [6] (H69AR cells + 2 uM doxorubicin) is 4.9% (inactive). In addition, the results for the inhibition in assay [7] and in assay [8] were -2.21% (inactive) and -1.33% (inactive), respectively.
Consider `O=C(c1ccc2c(c1)c(=O)oc1ccccc12)N1CCCCC1`, for which the viability is 109% in assay [1]; 109% (inactive) in assay [3]; 98.6% (inactive) in assay [4]; 101% (inactive) in assay [5]; 87.3% in assay [6] (setting [9]); 101% in assay [6] (setting [10]). For the same molecule, the Her2 level in assay [2] is 86% (inactive). Further, in assay [6] (H69AR cells + 2 uM doxorubicin), the differential viability (reversal) was 14.1% (inactive). Moreover, the figures for the inhibition in assay [7] and in assay [8] were -2.11% (inactive) and 3.17% (inactive), respectively.
`CCOC(=O)C1CCCN(c2cc(=O)n(Cc3ccc(F)cc3)c(=O)[nH]2)C1` (stereo not given): the viability was 92% in assay [1]; 92% (inactive) in assay [3]; 92.6% (inactive) in assay [4]; 97.2% (inactive) in assay [5]; 94.1% in assay [6] (setting [9]); 97.2% in assay [6] (setting [10]). Moreover, the Her2 level in assay [2] is 87% (inactive). For the same molecule, the differential viability (reversal) in assay [6] (H69AR cells + 2 uM doxorubicin) is 3.08% (inactive). Also, the inhibition was -4.67% (inactive) in assay [7] and 0.33% (inactive) in assay [8].
